Data reported in ChEMBL document CHEMBL1127821 (J Med Chem, 1994).

Tests used:
[1] = molecular target: T1, Sodium-dependent dopamine transporter (Rattus norvegicus, UniProt P23977); assay: Inhibition of [125I]RTI-55 binding to dopamine transport sites in rat striatal membranes.; type: cell membranes, Membrane
[2] = molecular target: Sodium-dependent serotonin transporter (Rattus norvegicus, UniProt P31652); assay: Inhibition of [3H]paroxetine binding to serotonin transport sites in rat frontal cortex membranes.; type: cell membranes, Membrane
Sodium-dependent serotonin transporter, sequence (P31652 whole entry): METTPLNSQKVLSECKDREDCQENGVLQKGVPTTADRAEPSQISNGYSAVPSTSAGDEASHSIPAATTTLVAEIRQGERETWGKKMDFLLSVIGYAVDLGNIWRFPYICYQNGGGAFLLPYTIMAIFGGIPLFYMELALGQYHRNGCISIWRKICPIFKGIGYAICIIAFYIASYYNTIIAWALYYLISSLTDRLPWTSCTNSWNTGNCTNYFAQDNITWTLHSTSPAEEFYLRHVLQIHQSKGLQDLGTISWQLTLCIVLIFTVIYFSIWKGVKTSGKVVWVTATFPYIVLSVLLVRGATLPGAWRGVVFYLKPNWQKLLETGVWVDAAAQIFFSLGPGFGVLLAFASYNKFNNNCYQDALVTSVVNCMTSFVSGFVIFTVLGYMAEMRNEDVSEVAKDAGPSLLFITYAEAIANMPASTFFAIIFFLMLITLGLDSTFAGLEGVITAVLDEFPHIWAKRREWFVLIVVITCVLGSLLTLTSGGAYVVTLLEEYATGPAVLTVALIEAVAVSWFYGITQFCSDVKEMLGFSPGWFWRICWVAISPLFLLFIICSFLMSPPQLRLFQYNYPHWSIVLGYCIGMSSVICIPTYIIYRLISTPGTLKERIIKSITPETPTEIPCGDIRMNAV
How it was run: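 Frontal cortex from male Sprague-Dawley rats, homogenized in 50 mM Tris-HCl/120 mM NaCl/5 mM KCl pH 7.4 and washed twice at 48000g. […] Filtered on GF/B presoaked in 0.05% polyethyleneimine. Nonspecific binding with 10 μM fluoxetine.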

[3] = molecular target: T1, Sodium-dependent dopamine transporter; assay: The potency of the [125I]RTI-55 for Dopamine transporter site

T1 sequence (P23977 whole entry): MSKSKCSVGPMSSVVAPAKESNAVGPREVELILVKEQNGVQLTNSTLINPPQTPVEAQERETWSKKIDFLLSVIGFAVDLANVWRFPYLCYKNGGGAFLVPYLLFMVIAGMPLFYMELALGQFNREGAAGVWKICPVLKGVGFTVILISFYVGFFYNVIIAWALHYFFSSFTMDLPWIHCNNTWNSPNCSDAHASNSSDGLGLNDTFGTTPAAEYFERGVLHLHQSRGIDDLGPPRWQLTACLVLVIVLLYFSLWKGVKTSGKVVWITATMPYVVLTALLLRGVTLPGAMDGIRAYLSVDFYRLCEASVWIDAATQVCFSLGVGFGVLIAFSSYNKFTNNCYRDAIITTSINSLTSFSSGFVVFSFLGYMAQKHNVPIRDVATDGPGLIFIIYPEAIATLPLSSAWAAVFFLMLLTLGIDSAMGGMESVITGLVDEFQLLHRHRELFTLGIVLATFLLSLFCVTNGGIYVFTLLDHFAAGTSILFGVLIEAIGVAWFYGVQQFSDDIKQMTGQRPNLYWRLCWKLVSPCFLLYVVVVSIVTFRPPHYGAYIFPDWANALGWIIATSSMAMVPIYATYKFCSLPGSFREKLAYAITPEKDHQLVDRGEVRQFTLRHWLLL

CCC(=O)C1C(c2ccc(C(C)(C)C)cc2)CC2CCC1N2C (stereo unspecified)
IC50 [1]: 2120 nM | Ki [2]: 1770 nM

CCC(=O)C1C(c2ccc(-c3ccccc3)cc2)CC2CCC1N2C (stereo unspecified)
IC50 [1]: 2.29 nM | Ki [2]: 4.31 nM

CC(=O)C1C(c2ccc(F)cc2)CC2CCC1N2C (stereo unspecified)
IC50 [1]: 70.8 nM | Ki [2]: 857 nM

CC(=O)C1C(c2ccc3ccccc3c2)CC2CCC1N2C (stereo unspecified)
IC50 [1]: 0.28 nM | Ki [2]: 1.06 nM

CC(=O)C1C(c2ccc(C)cc2)CC2CCC1N2C (stereo unspecified)
IC50 [1]: 9.8 nM | Ki [2]: 122 nM

CCC(=O)C1C(c2ccc(F)cc2)CC2CCC1N2C (stereo unspecified)
IC50 [1]: 15.3 nM | Ki [2]: 630 nM

CC(=O)C1C(c2cccc3ccccc23)CC2CCC1N2C (stereo unspecified)
Ki [2]: 25.6 nM

CCOC(=O)C1C(c2ccc(I)cc2)CC2CCC1N2C (stereo unspecified)
Kd [3]: 1 nM

CCC(=O)C1C(c2ccccc2)CC2CCC1N2C (stereo unspecified)
Ki [2]: 1010 nM

CCc1ccc(C2CC3CCC(C2C(C)=O)N3C)cc1 (stereo unspecified)
IC50 [1]: 152 nM | Ki [2]: 78.2 nM

CCC(=O)C1C(c2ccccc2C)CC2CCC1N2C (stereo unspecified)
IC50 [1]: 1290 nM | Ki [2]: > 10000 nM

CCC(=O)C1C(c2ccc(C(C)C)cc2)CC2CCC1N2C (stereo unspecified)
IC50 [1]: 436 nM | Ki [2]: 35.8 nM

CCC(=O)C1C(c2cccc3ccccc23)CC2CCC1N2C (stereo unspecified)
IC50 [1]: 5.34 nM | Ki [2]: 20.9 nM

CCC(=O)C1C(C2CCCCC2)CC2CCC1N2C (stereo unspecified)
IC50 [1]: 4610 nM | Ki [2]: > 10000 nM

CCC(=O)C1C(CC)CC2CCC1N2C (stereo unspecified)
IC50 [1]: > 50000 nM | Ki [2]: > 10000 nM

CC(=O)C1C(c2ccccc2)CC2CCC1N2C (stereo unspecified)
IC50 [1]: 114 nM | Ki [2]: 1360 nM

CCC(=O)C1C(c2ccc(C)cc2)CC2CCC1N2C (single isomer, unassigned; (+))
IC50 [1]: 4.21 nM | Ki [2]: 74 nM

CCC(=O)C1C(c2ccc(C)cc2)CC2CCC1N2C (single isomer, unassigned; (-))
IC50 [1]: 1340 nM | Ki [2]: > 10000 nM

CCC(=O)C1C(c2ccc3ccccc3c2)CC2CCC1N2C (single isomer, unassigned; (-))
IC50 [1]: 113 nM | Ki [2]: 484 nM

CCC(=O)C1C(c2ccc(C)cc2)CC2CCC1N2C (stereo in doubt; 12a)
IC50 [1]: 8.2 nM | Ki [2]: 131 nM

CCC(=O)C1C(c2ccc3ccccc3c2)CC2CCC1N2C (stereo in doubt; 21a)
IC50 [1]: 0.115 nM | Ki [2]: 0.394 nM

CCC(=O)C1C(c2ccc3ccccc3c2)CC2CCC1N2C (stereo in doubt; (+)-21a)
IC50 [1]: 0.043 nM | Ki [2]: 0.121 nM
